Measured values published in ChEMBL document CHEMBL5614452, “Synthesis and Optimization of Small Molecule Inhibitors of Prostate Specific Antigen” (ACS Med Chem Lett, 2024).
≈ marks a conversion by molar mass, not a printed value. Calls of active or inactive are those of the source. No cut-off for these calls is given here.

Columns and labels:
[1] = molecular target: T1, Prostate-specific antigen (Homo sapiens) (UniProt P07288); test: Inhibition of recombinant human semen PSA at 0.000001 to 500 uM using Mu-HSSKLQAMC as substrate preincubated for 15 mins followed by substrate addition by fluorescence based assay; assay type: single protein; conditions: dose lower 1e-06 µM, dose upper 500.0 µM
T1 sequence (whole entry): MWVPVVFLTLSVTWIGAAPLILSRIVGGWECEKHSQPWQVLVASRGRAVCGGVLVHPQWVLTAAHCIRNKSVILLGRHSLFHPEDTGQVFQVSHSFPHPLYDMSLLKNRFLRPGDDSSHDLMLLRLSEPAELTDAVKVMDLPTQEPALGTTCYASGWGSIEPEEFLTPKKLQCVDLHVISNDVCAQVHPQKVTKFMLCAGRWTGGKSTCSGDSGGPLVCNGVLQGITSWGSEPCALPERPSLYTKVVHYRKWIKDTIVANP
In short: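 PSA inhibition in a biochemical assay. Compounds tested at 100 nM, 1 μM, 10 μM, 100 μM and 500 μM, plus a lower picomolar-level concentration. Compounds with no inhibition across this range were scored not active.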

[2] = molecular target: T2, Prostate-specific antigen (Homo sapiens, UniProt P07288); test: Inhibition of recombinant human semen PSA using Mu-HSSKLQAMC as substrate preincubated for 15 mins followed by substrate addition by fluorescence based assay
T2 sequence (P07288 whole entry): T1 sequence (whole entry)

[3] = Stability in DMEM/F-12 medium assessed as compound remaining at 10 uM after 8 hrs by LC-MS/MS analysis; assay type: physicochemical; conditions: read-out: Stability
In short: (§1)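 Compound incubated in DMEM/F12 medium at 37 °C and sampled at 0, 8 and 24 h. Stability reported as percent of compound remaining.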

[4] = Aqueous solubility of compound incubated for 1 hr by HPLC analysis; assay type: physicochemical
[5] = molecular target: Prothrombin (Homo sapiens, UniProt P00734); test: Inhibition of thrombin (unknown origin) by fluorescence based assay
In short: (§2)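 Protease inhibition measured in biochemical enzyme assays, with the result reported as Ki.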

[6] = Inhibition of alpha-chymotrypsin (unknown origin) using N-Benzoyl-L-tyrosine ethyl ester as substrate preincubated for 5 mins followed by substrate addition and measured every 1 min for 10 mins by microplate reader assay; parameters: species or system Homo sapiens; in short: as §2
[7] = Stability in DMEM/F-12 medium assessed as compound remaining at 10 uM after 24 hrs by LC-MS/MS analysis; assay type: physicochemical; in short: as §1
[8] = Drug uptake in human HepG2 cells assessed as intracellular concentration per 10^9 cells at 10 uM incubated for 2 hrs by UHPLC-TSQ analysis; assay type: ADME, cell-based; conditions: hepg2, 2 h
In short: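 HepG2 cells exposed to compound. Intracellular amount expressed as nmol per 10^9 cells, n = 4.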

[9] = molecular target: T3, Neutrophil elastase (Homo sapiens, UniProt P08246); test: Inhibition of neutrophil elastase (unknown origin) using 7-amino-4-trifluoromethyl-coumarin based peptide as substrate measured for 1 hr by fluorescence based microplate reader assay; in short: as §2
T3 sequence (P08246 whole entry): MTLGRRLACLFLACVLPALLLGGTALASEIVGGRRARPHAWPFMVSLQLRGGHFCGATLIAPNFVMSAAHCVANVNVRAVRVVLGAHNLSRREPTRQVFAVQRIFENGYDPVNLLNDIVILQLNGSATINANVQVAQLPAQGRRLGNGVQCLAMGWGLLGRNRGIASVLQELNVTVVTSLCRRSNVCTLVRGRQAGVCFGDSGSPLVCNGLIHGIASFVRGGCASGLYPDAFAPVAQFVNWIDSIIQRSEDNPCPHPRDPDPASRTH

[10] = Cytotoxicity against human Ect1/E6E7 cells incubated for 1 to 3 hrs by MTT assay; assay type: toxicity, cell-based; conditions: time 1-3 hrs
In short: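 Ect1/E6E7 human ectocervical cells exposed to compound for 1 or 3 h, with viability read by MTT assay. Nonoxynol-9 served as the positive cytotoxic control.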

## COc1cncc(-c2cc(N)n(C(=O)c3ccc(OC)c(OC)c3)n2)c1
[1]
  inhibition: inactive

## COc1ccc(-c2cc(N(C)C)n(C(=O)c3ccc(OC)c(OC)c3)n2)cn1
[1]
  inhibition: inactive

## COc1ccc(-c2cc(N)n(C(=O)c3cc(OC)c(OC)c(OC)c3)n2)cn1
[2]
  Ki: 367 µM

## COc1ccc(C(=O)n2nc(-c3ccncc3)cc2N)cc1OC
[2]
  Ki: 104 µM

## CNc1cc(-c2ccc(OC)nc2)nn1C(=O)c1ccc(OC)c(OC)c1
[1]
  inhibition: inactive

## COc1ccc(Cn2nc(-c3cccnc3)nc2N)cc1OC
[1]
  inhibition: inactive

## Nc1n[nH]c(-c2cccnc2)n1
[1]
  inhibition: inactive

## COc1ccc(-c2cc(N)n(C(=O)c3ccc4[nH]cnc4c3)n2)cn1
[3]
  remaining at 8 h, 10 µM: ~47%
[4]
  solubility at 1 h: 27 µM (≈ 9.03 µg/mL)
[5]
  Ki: 0.411 µM
[6]
  Ki: 2.74 µM
[7]
  Stability: Unstable
[8]
  Drug uptake: 3.41 nmol
[9]
  Ki: 1180 µM
[10]
  Activity: Non-Toxic

## COc1ccc(C(=O)n2nc(-c3cccnc3)nc2N)cc1OC
[3]
  remaining at 8 h, 10 µM: ~4%
[7]
  Stability: Unstable

## COc1ccc(CC(=O)n2nc(-c3cccnc3)nc2N)cc1OC
[2]
  Ki: 308 µM
